Activity calls are given as the source filed them. No cut-off for these calls is given here.
Tests used:
[1] = tested on: Mus musculus; assay: Anticonvulsant activity in Albino CF1 mouse upto 300 mg/kg, ip in maximal electroshock seizure test; format: functional, organism-based; set-up: dose 300 mg/kg
Summary of the method: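 Mice dosed i.p. (0.01 mL/g) at 30, 100 and 300 mg/kg. Electroshock challenge run 30 min and 4 h after dosing.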

[2] = tested on: Mus musculus; assay: Anticonvulsant activity against subcutaneous pentylenetetrazole-induced seizure in Albino CF1 mouse at 300 mg/kg, ip after 0.5 hrs; format: functional, organism-based; set-up: dose 300 mg/kg
Summary of the method: (§1)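 Test compounds given i.p. to mice at 0.01 mL/g, at 30, 100 or 300 mg/kg. The seizure challenge followed at 0.5 h and at 4 h after dosing. The value recorded is the lowest dose that protected half or more of the mice. Where no activity was seen, the maximum dose given was 300 mg/kg.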

[3] = tested on: Mus musculus; assay: Anticonvulsant activity against subcutaneous pentylenetetrazole-induced seizure in Albino CF1 mouse at 30 mg/kg, ip after 4 hrs; format: functional, organism-based; set-up: dose 30 mg/kg; summary of the method: as §1
[4] = tested on: Mus musculus; assay: Anticonvulsant activity against subcutaneous strychnine-induced seizure in Albino CF1 mouse at 300 mg/kg, ip after 0.5 hrs; format: functional, organism-based; set-up: dose 300 mg/kg; summary of the method: as §1
[5] = tested on: Mus musculus; assay: Anticonvulsant activity against intraperitoneal picrotoxin-induced seizure in Albino CF1 mouse at 300 mg/kg, ip after 0.5 hrs; format: functional, organism-based; set-up: dose 300 mg/kg
Summary of the method: (§2)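 Mice received the test compound by intraperitoneal injection at 30, 100 or 300 mg/kg. They were then challenged with intraperitoneal picrotoxin and scored for anticonvulsant protection 0.5 h or 4 h after dosing. The value recorded is the lowest dose that protected half or more of the mice. A dash means no activity up to 300 mg/kg.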

[6] = tested on: Mus musculus; assay: Anticonvulsant activity against intraperitoneal picrotoxin-induced seizure in Albino CF1 mouse at 300 mg/kg, ip after 4 hrs; format: functional, organism-based; set-up: dose 300 mg/kg; summary of the method: as §2
[7] = tested on: Mus musculus; assay: Neurotoxicity in Albino CF1 mouse at 300 mg/kg, ip after 0.5 hrs by Rotarod test; format: toxicity, organism-based; set-up: dose 300 mg/kg, route intraperitoneal; settings: in vivo
Summary of the method: (§3)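 Rotarod test in mice pre-trained to stay on the rod for two consecutive 90 s trials. Compounds given i.p. at 30, 100 or 300 mg/kg, with testing at 0.5 h and 4 h. Deficit was scored as failure to keep balance on the rod for 1 min in each of three trials. The value recorded is the lowest dose affecting half or more of the mice.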

[8] = tested on: Mus musculus; assay: Neurotoxicity in Albino CF1 mouse at 300 mg/kg, ip after 4 hrs by Rotarod test; format: toxicity, organism-based; set-up: dose 300 mg/kg, route intraperitoneal; settings: in vivo; summary of the method: as §3
[9] = tested on: Mus musculus; assay: Anticonvulsant activity against subcutaneous strychnine-induced seizure in Albino CF1 mouse at 300 mg/kg, ip after 4 hrs; format: functional, organism-based; set-up: dose 300 mg/kg; summary of the method: as §1
[10] = tested on: Mus musculus; assay: Anticonvulsant activity against subcutaneous pentylenetetrazole-induced seizure in Albino CF1 mouse at 300 mg/kg, ip after 4 hrs; format: functional, organism-based; set-up: dose 300 mg/kg; summary of the method: as §1
[11] = tested on: Mus musculus; assay: Neurotoxicity in Albino CF1 mouse at 100 mg/kg, ip after 0.5 hrs by Rotarod test; format: toxicity, organism-based; set-up: dose 100 mg/kg, route intraperitoneal; settings: in vivo; summary of the method: as §3
[12] = tested on: Mus musculus; assay: Anticonvulsant activity against subcutaneous strychnine-induced seizure in Albino CF1 mouse at 100 mg/kg, ip after 0.5 hrs; format: functional, organism-based; set-up: dose 100 mg/kg; summary of the method: as §1
[13] = tested on: Mus musculus; assay: Anticonvulsant activity against intraperitoneal picrotoxin-induced seizure in Albino CF1 mouse at 100 mg/kg, ip after 0.5 hrs; format: functional, organism-based; set-up: dose 100 mg/kg; summary of the method: as §2
[14] = tested on: Mus musculus; assay: Anticonvulsant activity against intraperitoneal picrotoxin-induced seizure in Albino CF1 mouse at 100 mg/kg, ip after 4 hrs; format: functional, organism-based; set-up: dose 100 mg/kg; summary of the method: as §2
[15] = tested on: Mus musculus; assay: Anticonvulsant activity against subcutaneous strychnine-induced seizure in Albino CF1 mouse at 100 mg/kg, ip after 4 hrs; format: functional, organism-based; set-up: dose 100 mg/kg; summary of the method: as §1

Compound: Cc1ccc(NC(=O)CCCN2C(=O)c3ccccc3C2=O)c(C)c1
- Activity [1]: inactive
- Activity [2]: inactive
- Activity [3]: Active
- Activity [4]: inactive
- Activity [5]: Active
- Activity [6]: inactive
- Activity [7]: Active
- Activity [8]: Active
- Activity [9]: inactive

Compound: Cc1ccc(C)c(NC(=O)CCCN2C(=O)c3ccccc3C2=O)c1
- Activity [1]: inactive
- Activity [2]: inactive
- Activity [10]: inactive
- Activity [4]: Active
- Activity [5]: Active
- Activity [6]: inactive
- Activity [11]: Active
- Activity [8]: Active
- Activity [9]: Active

Compound: O=C(CCCN1C(=O)c2ccccc2C1=O)NN=C(c1ccccc1)c1ccccc1
- Activity [1]: inactive
- Activity [2]: inactive
- Activity [10]: inactive
- Activity [4]: inactive
- Activity [5]: Active
- Activity [6]: inactive
- Activity [7]: Not Active
- Activity [8]: Not Active
- Activity [9]: inactive

Compound: COc1cc(/C=N\NC(=O)CCCN2C(=O)c3ccccc3C2=O)ccc1O
- Activity [1]: inactive
- Activity [2]: inactive
- Activity [10]: inactive
- Activity [4]: inactive
- Activity [5]: Active
- Activity [6]: inactive
- Activity [7]: Not Active
- Activity [8]: Not Active
- Activity [9]: inactive

Compound: O=C(CCCN1C(=O)c2ccccc2C1=O)N/N=C\c1cccc([N+](=O)[O-])c1
- Activity [1]: inactive
- Activity [2]: Active
- Activity [10]: inactive
- Activity [4]: inactive
- Activity [5]: Active
- Activity [6]: inactive
- Activity [7]: Not Active
- Activity [8]: Not Active
- Activity [9]: inactive

Compound: C/C(=N/NC(=O)CCCN1C(=O)c2ccccc2C1=O)c1cccc(N)c1
- Activity [1]: inactive
- Activity [2]: inactive
- Activity [10]: inactive
- Activity [4]: inactive
- Activity [5]: inactive
- Activity [6]: inactive
- Activity [7]: Not Active
- Activity [8]: Not Active
- Activity [9]: inactive

Compound: C/C(=N/NC(=O)CCCN1C(=O)c2ccccc2C1=O)c1ccc([N+](=O)[O-])cc1
- Activity [1]: inactive
- Activity [2]: inactive
- Activity [10]: inactive
- Activity [12]: Active
- Activity [5]: Active
- Activity [6]: inactive
- Activity [7]: Active
- Activity [8]: Not Active
- Activity [9]: inactive

Compound: O=C(CCCN1C(=O)c2ccccc2C1=O)N/N=C\c1ccccc1
- Activity [1]: inactive
- Activity [2]: inactive
- Activity [10]: inactive
- Activity [12]: Active
- Activity [13]: Active
- Activity [14]: Active
- Activity [7]: Not Active
- Activity [8]: Not Active
- Activity [15]: Active

Compound: C/C(=N/NC(=O)CCCN1C(=O)c2ccccc2C1=O)c1ccc(O)cc1
- Activity [1]: inactive
- Activity [2]: inactive
- Activity [10]: inactive
- Activity [12]: Active
- Activity [13]: Active
- Activity [6]: inactive
- Activity [7]: Not Active
- Activity [8]: Not Active
- Activity [9]: inactive

Compound: O=C(CCCN1C(=O)c2ccccc2C1=O)N/N=C\c1ccc([N+](=O)[O-])cc1
- Activity [1]: inactive
- Activity [2]: inactive
- Activity [10]: inactive
- Activity [4]: inactive
- Activity [5]: inactive
- Activity [6]: inactive
- Activity [7]: Not Active
- Activity [8]: Not Active
- Activity [9]: inactive

Source: ChEMBL document CHEMBL1142874, “Design and synthesis of anticonvulsants from a combined phthalimide-GABA-anilide and hydrazone pharmacophore” (Eur J Med Chem, 2007)
